From ChEMBL document CHEMBL5653631, “A Potent and Selective ULK1 Inhibitor Suppresses Autophagy and Sensitizes Cancer Cells to Nutrient Stress” (iScience, 2018)

Key:
[1] = target: [Pyruvate dehydrogenase (acetyl-transferring)] kinase isozyme 4, mitochondrial (Homo sapiens) (UniProt Q16654); assay: Inhibition of human recombinant PDHK4 at 40 nM in presence of ATP by radiometric assay relative to control
[2] = target: T1, Serine/threonine-protein kinase BRSK1 (Homo sapiens) (UniProt Q8TDC3); assay: Inhibition of human recombinant BRSK1 at 15 nM in presence of ATP by radiometric assay relative to control
T1 sequence (whole entry): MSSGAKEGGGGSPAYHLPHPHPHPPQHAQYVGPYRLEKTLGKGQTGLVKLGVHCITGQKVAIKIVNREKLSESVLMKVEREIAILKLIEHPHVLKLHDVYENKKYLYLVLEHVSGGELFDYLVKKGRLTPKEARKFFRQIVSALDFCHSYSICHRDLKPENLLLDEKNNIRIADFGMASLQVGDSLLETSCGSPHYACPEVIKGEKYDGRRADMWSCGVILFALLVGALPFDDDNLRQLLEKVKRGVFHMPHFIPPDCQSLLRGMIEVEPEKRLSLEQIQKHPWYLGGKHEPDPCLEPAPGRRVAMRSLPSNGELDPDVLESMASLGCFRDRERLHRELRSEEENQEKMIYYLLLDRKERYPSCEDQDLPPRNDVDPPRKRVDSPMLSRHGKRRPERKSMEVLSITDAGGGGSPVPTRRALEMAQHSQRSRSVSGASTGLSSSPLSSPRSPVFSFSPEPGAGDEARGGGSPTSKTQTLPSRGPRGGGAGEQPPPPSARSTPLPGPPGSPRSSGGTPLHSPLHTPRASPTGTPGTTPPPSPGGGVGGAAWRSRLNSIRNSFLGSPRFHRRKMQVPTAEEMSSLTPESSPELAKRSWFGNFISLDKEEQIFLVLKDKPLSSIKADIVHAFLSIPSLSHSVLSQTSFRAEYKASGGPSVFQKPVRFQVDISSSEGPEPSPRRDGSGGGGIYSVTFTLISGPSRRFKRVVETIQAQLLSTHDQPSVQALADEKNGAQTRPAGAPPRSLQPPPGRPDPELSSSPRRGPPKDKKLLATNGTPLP
Outline: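 Part of a radiometric in vitro activity panel of 327 recombinant human kinases. Each kinase was tested in duplicate at one inhibitor concentration. Activity remaining was expressed as a percentage of the vehicle control, and percent inhibition was taken as 100 minus that value.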

[3] = target: Insulin-like growth factor 1 receptor (Homo sapiens) (UniProt P08069); assay: Inhibition of human recombinant IGF1R at 15 nM in presence of ATP by radiometric assay relative to control
[4] = target: T2, Serine/threonine-protein kinase TBK1 (Homo sapiens) (UniProt Q9UHD2); assay: Inhibition of human recombinant TBK1 at 15 nM in presence of ATP by radiometric assay relative to control
T2 sequence (whole entry): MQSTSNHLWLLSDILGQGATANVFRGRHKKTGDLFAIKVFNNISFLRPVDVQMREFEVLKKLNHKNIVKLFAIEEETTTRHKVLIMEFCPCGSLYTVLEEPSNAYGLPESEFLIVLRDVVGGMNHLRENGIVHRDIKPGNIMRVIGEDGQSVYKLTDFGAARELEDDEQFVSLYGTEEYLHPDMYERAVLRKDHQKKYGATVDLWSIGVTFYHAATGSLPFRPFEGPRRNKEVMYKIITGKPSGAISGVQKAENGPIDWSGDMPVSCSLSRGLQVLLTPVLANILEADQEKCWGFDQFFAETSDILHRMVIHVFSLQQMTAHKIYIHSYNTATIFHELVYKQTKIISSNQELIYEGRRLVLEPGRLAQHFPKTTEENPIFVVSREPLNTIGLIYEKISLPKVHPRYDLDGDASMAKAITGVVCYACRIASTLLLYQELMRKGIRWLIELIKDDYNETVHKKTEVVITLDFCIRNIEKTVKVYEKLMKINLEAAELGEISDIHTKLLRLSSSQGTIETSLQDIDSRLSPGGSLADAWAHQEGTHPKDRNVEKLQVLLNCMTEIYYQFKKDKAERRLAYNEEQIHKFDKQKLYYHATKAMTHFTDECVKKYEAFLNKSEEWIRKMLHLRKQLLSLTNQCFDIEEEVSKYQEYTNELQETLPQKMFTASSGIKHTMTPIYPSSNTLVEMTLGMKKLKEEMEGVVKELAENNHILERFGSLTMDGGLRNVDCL

[5] = target: T3, Activin receptor type-1B (Homo sapiens) (UniProt P36896); assay: Inhibition of human recombinant ALK4 at 15 nM in presence of ATP by radiometric assay relative to control
T3 sequence (whole entry): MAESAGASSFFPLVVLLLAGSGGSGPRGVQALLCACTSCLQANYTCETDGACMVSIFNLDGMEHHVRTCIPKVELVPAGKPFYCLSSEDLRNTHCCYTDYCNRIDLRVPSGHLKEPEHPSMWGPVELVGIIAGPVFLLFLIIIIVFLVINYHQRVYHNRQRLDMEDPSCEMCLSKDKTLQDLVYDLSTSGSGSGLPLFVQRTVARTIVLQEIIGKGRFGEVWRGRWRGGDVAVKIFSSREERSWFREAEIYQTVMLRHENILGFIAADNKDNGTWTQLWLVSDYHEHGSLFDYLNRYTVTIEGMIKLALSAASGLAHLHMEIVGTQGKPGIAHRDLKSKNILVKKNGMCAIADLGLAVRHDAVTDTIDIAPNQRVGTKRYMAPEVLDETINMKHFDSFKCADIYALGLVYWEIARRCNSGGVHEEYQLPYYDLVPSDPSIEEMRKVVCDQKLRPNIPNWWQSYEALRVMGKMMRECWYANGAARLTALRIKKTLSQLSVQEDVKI
Outline: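 Panel of 327 recombinant human kinases, each assayed in vitro by radiometric activity assay in duplicate at a single inhibitor concentration per compound, chosen with reference to its ULK1 inhibition. Activity remaining was expressed as percent of vehicle control, and percent inhibition was calculated as 100 minus percent activity remaining.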

[6] = target: Aurora kinase B (Homo sapiens) (UniProt Q96GD4); assay: Inhibition of human recombinant AurB at 15 nM related to control ULK1
[7] = target: Serine/threonine-protein kinase WNK2 (Homo sapiens) (UniProt Q9Y3S1); assay: Inhibition of human recombinant Wnk2 at 15 nM in presence of ATP by radiometric assay relative to control
[8] = target: Serine/threonine-protein kinase PAK 6 (Homo sapiens) (UniProt Q9NQU5); assay: Inhibition of human recombinant PAK6 at 15 nM in presence of ATP by radiometric assay relative to control
[9] = target: Mitogen-activated protein kinase 8 (Homo sapiens) (UniProt P45983); assay: Inhibition of human recombinant JNK1 at 500 nM in presence of ATP by radiometric assay relative to control
Mitogen-activated protein kinase 8 (Homo sapiens), sequence (P45983 whole entry): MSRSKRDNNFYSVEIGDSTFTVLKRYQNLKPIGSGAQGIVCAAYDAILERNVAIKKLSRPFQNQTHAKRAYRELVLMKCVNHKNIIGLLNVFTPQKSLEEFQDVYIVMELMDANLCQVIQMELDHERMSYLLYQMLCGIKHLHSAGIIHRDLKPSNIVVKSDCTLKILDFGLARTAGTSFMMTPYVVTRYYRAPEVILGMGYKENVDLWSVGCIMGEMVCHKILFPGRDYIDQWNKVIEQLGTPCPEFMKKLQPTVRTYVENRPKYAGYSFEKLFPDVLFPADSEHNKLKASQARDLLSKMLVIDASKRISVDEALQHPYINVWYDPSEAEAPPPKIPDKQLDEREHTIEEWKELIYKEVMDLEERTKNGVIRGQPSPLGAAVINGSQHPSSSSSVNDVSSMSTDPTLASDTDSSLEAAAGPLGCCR

[Pyruvate dehydrogenase (acetyl-transferring)] kinase isozyme 4, mitochondrial (Homo sapiens), sequence (Q16654 whole entry, looked up): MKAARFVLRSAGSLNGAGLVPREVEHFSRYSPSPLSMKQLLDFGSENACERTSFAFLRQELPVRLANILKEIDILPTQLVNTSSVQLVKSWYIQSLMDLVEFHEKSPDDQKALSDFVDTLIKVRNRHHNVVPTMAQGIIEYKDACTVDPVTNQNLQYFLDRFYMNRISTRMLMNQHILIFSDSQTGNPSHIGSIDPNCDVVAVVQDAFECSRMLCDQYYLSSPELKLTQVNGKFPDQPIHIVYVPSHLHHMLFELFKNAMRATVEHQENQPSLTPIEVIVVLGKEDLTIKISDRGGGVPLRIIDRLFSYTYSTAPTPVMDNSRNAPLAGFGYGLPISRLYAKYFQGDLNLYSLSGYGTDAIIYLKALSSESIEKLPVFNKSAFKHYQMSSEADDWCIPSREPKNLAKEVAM
Insulin-like growth factor 1 receptor (Homo sapiens), sequence (P08069 31-736 limits assumed): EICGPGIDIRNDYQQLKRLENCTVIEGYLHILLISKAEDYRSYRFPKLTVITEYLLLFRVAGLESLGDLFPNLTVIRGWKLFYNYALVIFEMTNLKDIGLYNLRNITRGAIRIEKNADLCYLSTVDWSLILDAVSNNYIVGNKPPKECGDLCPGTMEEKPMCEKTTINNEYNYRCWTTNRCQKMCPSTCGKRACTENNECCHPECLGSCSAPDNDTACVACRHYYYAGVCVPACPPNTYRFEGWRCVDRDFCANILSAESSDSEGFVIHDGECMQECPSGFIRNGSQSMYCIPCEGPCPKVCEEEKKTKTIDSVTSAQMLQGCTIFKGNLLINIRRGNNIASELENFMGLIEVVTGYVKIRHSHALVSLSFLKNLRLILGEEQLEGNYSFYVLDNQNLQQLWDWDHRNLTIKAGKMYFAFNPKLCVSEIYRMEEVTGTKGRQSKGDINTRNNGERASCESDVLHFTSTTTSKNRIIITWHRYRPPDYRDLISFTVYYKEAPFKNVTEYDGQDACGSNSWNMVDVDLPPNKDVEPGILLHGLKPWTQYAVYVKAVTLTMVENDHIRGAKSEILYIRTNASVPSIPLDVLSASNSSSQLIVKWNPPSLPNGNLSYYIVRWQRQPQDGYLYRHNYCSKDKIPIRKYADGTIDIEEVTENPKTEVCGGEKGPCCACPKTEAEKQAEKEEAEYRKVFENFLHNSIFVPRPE
Insulin-like growth factor 1 receptor (Homo sapiens), sequence (P08069 741-1367 limits assumed): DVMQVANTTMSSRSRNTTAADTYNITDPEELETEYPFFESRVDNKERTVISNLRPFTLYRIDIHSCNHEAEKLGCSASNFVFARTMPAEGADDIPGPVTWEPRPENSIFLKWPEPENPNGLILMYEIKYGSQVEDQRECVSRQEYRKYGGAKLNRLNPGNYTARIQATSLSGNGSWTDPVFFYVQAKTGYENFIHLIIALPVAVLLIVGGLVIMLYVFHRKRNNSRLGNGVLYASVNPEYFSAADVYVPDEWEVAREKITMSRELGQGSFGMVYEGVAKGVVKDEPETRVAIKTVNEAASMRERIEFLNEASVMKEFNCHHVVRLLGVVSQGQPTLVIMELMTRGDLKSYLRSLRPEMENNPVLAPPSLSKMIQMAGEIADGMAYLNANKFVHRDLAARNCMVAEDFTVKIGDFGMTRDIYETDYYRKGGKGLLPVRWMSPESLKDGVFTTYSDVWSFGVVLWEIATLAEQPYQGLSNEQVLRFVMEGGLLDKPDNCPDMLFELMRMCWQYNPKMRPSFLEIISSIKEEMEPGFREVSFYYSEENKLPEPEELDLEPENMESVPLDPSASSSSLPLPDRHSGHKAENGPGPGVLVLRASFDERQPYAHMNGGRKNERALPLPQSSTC
Aurora kinase B (Homo sapiens), sequence (Q96GD4 whole entry): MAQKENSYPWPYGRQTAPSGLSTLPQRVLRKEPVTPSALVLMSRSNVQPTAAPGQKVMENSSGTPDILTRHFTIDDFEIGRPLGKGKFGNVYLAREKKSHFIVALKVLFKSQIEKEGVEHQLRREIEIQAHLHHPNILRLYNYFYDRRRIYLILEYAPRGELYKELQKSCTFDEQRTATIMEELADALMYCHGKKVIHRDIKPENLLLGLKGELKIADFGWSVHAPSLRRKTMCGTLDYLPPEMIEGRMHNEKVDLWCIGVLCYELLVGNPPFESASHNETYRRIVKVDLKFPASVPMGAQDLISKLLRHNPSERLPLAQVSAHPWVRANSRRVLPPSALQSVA
Serine/threonine-protein kinase WNK2 (Homo sapiens), sequence (Q9Y3S1 whole entry): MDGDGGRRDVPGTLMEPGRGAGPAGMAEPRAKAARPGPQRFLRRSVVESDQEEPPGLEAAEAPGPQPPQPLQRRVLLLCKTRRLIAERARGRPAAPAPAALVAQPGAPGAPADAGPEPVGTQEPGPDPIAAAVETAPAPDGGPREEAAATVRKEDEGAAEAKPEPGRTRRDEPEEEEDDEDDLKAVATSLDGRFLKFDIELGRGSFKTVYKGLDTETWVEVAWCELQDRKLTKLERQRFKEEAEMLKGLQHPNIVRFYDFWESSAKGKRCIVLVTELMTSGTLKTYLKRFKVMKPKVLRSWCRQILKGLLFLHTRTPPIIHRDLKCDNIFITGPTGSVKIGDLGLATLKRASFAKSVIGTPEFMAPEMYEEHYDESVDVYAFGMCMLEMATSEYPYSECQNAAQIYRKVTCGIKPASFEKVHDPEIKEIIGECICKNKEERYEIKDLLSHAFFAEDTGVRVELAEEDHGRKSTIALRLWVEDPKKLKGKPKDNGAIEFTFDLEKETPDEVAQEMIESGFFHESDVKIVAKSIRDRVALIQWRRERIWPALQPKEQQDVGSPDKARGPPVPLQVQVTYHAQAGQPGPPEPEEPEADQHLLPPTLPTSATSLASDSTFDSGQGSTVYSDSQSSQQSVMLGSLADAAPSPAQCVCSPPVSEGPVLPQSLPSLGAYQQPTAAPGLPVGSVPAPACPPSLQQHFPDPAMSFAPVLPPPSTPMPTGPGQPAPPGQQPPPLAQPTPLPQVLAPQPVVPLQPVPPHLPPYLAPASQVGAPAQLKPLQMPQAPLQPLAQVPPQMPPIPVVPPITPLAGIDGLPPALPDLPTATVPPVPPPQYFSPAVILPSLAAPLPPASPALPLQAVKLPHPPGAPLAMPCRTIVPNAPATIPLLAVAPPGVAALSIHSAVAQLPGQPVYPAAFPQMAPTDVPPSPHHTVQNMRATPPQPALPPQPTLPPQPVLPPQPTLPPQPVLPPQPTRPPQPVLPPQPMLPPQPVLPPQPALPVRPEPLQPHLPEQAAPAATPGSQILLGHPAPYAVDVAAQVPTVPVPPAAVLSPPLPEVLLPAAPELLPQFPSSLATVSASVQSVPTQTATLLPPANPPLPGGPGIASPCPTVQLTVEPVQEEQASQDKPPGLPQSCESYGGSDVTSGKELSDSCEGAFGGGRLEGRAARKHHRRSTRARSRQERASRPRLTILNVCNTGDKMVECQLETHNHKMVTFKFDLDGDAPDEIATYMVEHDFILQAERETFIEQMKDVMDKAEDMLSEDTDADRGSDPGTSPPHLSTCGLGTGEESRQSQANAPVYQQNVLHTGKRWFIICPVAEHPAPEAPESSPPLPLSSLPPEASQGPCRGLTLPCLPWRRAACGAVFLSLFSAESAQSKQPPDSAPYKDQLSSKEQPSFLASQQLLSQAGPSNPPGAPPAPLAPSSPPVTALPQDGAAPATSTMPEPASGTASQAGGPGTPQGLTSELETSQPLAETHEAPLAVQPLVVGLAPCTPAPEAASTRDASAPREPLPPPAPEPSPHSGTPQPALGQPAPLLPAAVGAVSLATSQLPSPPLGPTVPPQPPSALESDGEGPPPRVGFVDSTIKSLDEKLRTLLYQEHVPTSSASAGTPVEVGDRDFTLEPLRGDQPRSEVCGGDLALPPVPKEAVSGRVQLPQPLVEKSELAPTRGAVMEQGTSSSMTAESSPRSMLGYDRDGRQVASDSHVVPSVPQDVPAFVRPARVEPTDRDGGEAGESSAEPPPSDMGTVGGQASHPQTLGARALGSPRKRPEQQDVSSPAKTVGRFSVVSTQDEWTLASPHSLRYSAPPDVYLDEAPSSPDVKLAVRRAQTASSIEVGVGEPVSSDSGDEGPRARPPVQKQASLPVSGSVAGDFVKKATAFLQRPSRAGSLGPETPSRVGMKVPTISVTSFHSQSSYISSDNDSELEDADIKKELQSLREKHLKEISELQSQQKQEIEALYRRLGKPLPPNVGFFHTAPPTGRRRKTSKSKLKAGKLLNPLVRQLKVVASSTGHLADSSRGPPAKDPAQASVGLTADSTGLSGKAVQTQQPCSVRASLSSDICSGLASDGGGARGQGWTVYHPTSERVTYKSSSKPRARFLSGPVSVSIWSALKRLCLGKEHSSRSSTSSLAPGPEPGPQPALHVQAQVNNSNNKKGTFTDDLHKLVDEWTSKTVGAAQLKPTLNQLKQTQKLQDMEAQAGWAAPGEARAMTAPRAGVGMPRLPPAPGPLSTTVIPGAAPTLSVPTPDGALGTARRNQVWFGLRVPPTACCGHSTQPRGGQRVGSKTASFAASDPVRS

## O=C(N[C@@H](C1CC1)C(F)(F)F)c1cc(-c2cnn3cc(-c4ccc(F)cc4)cnc23)cs1
[1]
  inhibition: 0%

## CC(C)[C@H](NC(=O)c1cc(-c2cnn3cc(-c4ccc(OCCN5CCCCC5)cc4)cnc23)cs1)C(F)(F)F
[2]
  inhibition: 13%
[3]
  inhibition: 0%
[4]
  inhibition: 79%
[5]
  inhibition: 20%
[6]
  fold change (FC): 0.2
[7]
  inhibition: 2%
[8]
  inhibition: 0%

## CNC(=O)c1ccccc1Oc1nc(Nc2cc(OC)c(OC)c(OC)c2)ncc1Br
[9]
  inhibition: 1%
